From ChEMBL document CHEMBL1938291, “Activity of novel quinoxaline-derived chalcones on in vitro glioma cell proliferation” (Eur J Med Chem, 2012)
In brackets after ≈: the same amount, converted by molar mass. Activity calls are given as the source filed them. The calls are words filed in the database; no cut-off is given here.

Key:
[1] = test system: C6; assay: Antiproliferative activity against rat C6 cells at 2 ug/ml after 48 hrs by hemocytometric analysis; assay type: functional; conditions: C6, 48 h
Summary of the method: (§1)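 Doxorubicin at 2 μg/mL for 48 h on C6 and U-138 MG cells. Proliferation measured as percentage inhibition.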

[2] = Antiproliferative activity against human U138MG cells at 2 ug/ml after 48 hrs by hemocytometric analysis; assay type: functional; conditions: U138-MG; summary of the method: as §1
[3] = test system: C6; assay: Cytotoxicity against rat C6 cells after 48 hrs by MTT assay; assay type: functional, cell-based; conditions: C6, 48 h
Summary of the method: (§2)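 MTT viability assay. C6 seeded at 1×10^3 cells/well in DMEM/5% FBS and U-138 MG in DMEM/15% FBS. Exposed to 0.1, 0.5, 1, 5, 10 μg/ml for 24, 48 or 72 h, or to AS605240 at 100 nM, 10 μM or 30 μM for 48 h. Vehicle 0.01% DMSO. Viability given as % of control, mean ± SEM of 3 experiments in triplicate. IC50 as geometric mean with 95% confidence limits.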

[4] = Cytotoxicity against human U138MG cells at 5 ug/ml after 48 hrs by MTT assay; assay type: functional, U138-MG; summary of the method: as §2
[5] = test system: C6; assay: Cytotoxicity against rat C6 cells at 5 ug/ml after 48 hrs by MTT assay; assay type: functional; summary of the method: as §2
[6] = test system: U138-MG; assay: Antiproliferative activity against human U138MG cells at 0.1 to 0.5 ug/ml after 24 hrs by hemocytometric analysis; assay type: functional, cell-based
Summary of the method: (§3)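 Cell-count proliferation assay. U-138 MG seeded at 1×10^4 cells/well in DMEM/15% FBS and C6 at 5×10^3 cells/well in DMEM/5% FBS, grown 24 h. Medium changed, then chalcones (0.1–10 μg/ml) or AS605240 (100 nM, 10 μM, 30 μM) added. Cells washed in Ca/Mg-free PBS, trypsin/EDTA-detached and counted in a Neubauer chamber. Inhibition versus control, mean ± SEM of 3 experiments in triplicate.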

[7] = Antiproliferative activity against human U138MG cells after 24 to 72 hrs by hemocytometric analysis; assay type: functional, cell-based; conditions: U138-MG; summary of the method: as §3
[8] = test system: C6; assay: Antiproliferative activity against rat C6 cells at 5 ug/ml after 24 to 72 hrs by hemocytometric analysis; assay type: functional; summary of the method: as §3
[9] = test system: C6; assay: Antiproliferative activity against rat C6 cells at 0.1 to 0.5 ug/ml after 24 hrs by hemocytometric analysis; assay type: functional, cell-based; summary of the method: as §3
[10] = test system: C6; assay: Antiproliferative activity against rat C6 cells after 24 to 72 hrs by hemocytometric analysis; assay type: functional, cell-based; summary of the method: as §3
[11] = test system: U138-MG; assay: Cytotoxicity against human U138MG cells at 0.1 to 0.5 ug/ml after 48 to 72 hrs by MTT assay; assay type: functional, cell-based; summary of the method: as §2
[12] = Antiproliferative activity against human U138MG cells at 5 ug/ml after 24 to 72 hrs by hemocytometric analysis; assay type: functional, U138-MG; summary of the method: as §3
[13] = test system: C6; assay: Cytotoxicity against rat C6 cells at 0.1 to 0.5 ug/ml after 48 to 72 hrs by MTT assay; assay type: functional, cell-based; summary of the method: as §2
[14] = test system: C6; assay: Cytotoxicity against rat C6 cells at 0.1 to 0.5 ug/ml by MTT assay; assay type: functional, cell-based; conditions: TDE = time-dependent effect; summary of the method: as §2
[15] = test system: C6; assay: Antiproliferative activity against rat C6 cells at 0.1 to 0.5 ug/ml by hemocytometric analysis; assay type: functional, cell-based; conditions: TDE = time-dependent effect; summary of the method: as §3
[16] = test system: U138-MG; assay: Cytotoxicity against human U138MG cells at 0.1 to 0.5 ug/ml by MTT assay; assay type: functional, cell-based; conditions: TDE = time-dependent effect; summary of the method: as §2
[17] = test system: U138-MG; assay: Antiproliferative activity against human U138MG cells at 0.1 to 0.5 ug/ml after 48 to 72 hrs by hemocytometric analysis; assay type: functional, cell-based; summary of the method: as §3
[18] = test system: C6; assay: Cell cycle arrest in rat C6 cells assessed as accumulation at sub-G1/G0 phase after 12 hrs by flow cytometric analysis; assay type: functional, cell-based
Summary of the method: (§4)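 C6 cells at 3×10^5 per well, in triplicate, given 0.1% DMSO vehicle or 2.5 μg/ml for 6, 12 or 24 h. Ethanol-fixed (70%), stained with propidium iodide/RNase/Triton, 10,000 cells acquired by flow cytometry. Results are relative cell numbers in sub-G1/G1, S and G2/M, from 6 independent experiments.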

[19] = test system: U138-MG; assay: Cytotoxicity against human U138MG cells at 0.1 to 0.5 ug/ml after 24 hrs by MTT assay; assay type: functional, cell-based; summary of the method: as §2
[20] = test system: C6; assay: Inhibition of PI3Kgamma-mediated Akt activation in rat C6 cells at 5 ug/ml after 30 mins by flow cytometric analysis; assay type: cell-based
Summary of the method: (§5)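 C6 cells (2×10^5/well) grown 24 h in 5% FBS DMEM, then serum-starved 24 h in 0.5% FBS. Treated with 5 μg/ml test compound or 30 μM AS605240 plus 5% FBS stimulus, 15 or 30 min. Cells trypsinized, fixed, permeabilized, stained 30 min with AKT antibody and read by flow cytometry. Controls: unstimulated, and 5% FBS plus 0.01% DMSO.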

[21] = test system: C6; assay: Antiproliferative activity against rat C6 cells at 0.1 to 0.5 ug/ml after 48 to 72 hrs by hemocytometric analysis; assay type: functional, cell-based; summary of the method: as §3
[22] = test system: C6; assay: Inhibition of PI3Kgamma-mediated Akt activation in rat C6 cells at 5 ug/ml after 15 mins by flow cytometric analysis; assay type: cell-based; summary of the method: as §5
[23] = test system: C6; assay: Cell cycle arrest in rat C6 cells assessed as accumulation at sub-G1/G0 phase after 6 hrs by flow cytometric analysis; assay type: functional, cell-based; summary of the method: as §4
[24] = test system: C6; assay: Cell cycle arrest in rat C6 cells assessed as accumulation at sub-G1/G0 phase at 2.5 ug/ml after 24 hrs by flow cytometric analysis (reference value: 57.9%); assay type: functional; summary of the method: as §4
[25] = test system: U138-MG; assay: Antiproliferative activity against human U138MG cells at 0.1 to 0.5 ug/ml by hemocytometric analysis; assay type: functional, cell-based; conditions: TDE = time-dependent effect; summary of the method: as §3
[26] = test system: C6; assay: Cytotoxicity against rat C6 cells at 0.1 to 0.5 ug/ml after 24 hrs by MTT assay; assay type: functional, cell-based; summary of the method: as §2
[27] = test system: C6; assay: Cytotoxicity against rat C6 cells at 100 nM after 48 hrs by MTT assay; assay type: functional, cell-based; summary of the method: as §2
[28] = test system: C6; assay: Inhibition of PI3Kgamma-mediated Akt activation in rat C6 cells at 30 uM after 15 mins by flow cytometric analysis; assay type: cell-based; summary of the method: as §5
[29] = Antiproliferative activity against human U138MG cells assessed as growth inhibition at 30 uM after 48 by hemocytometric analysis; assay type: functional; conditions: U138-MG, read-out: GI; summary of the method: as §3
[30] = Growth inhibition of human U138MG cells at 30 uM after 48 by MTT assay; assay type: functional; conditions: U138-MG, read-out: GI; summary of the method: as §2
[31] = test system: C6; assay: Antiproliferative activity against rat C6 cells assessed as growth inhibition at 30 uM after 48 hrs by hemocytometric analysis; assay type: functional; conditions: C6, 48 h, read-out: GI; summary of the method: as §3
[32] = test system: C6; assay: Antiproliferative activity against rat C6 cells at 100 nM after 48 hrs by hemocytometric analysis; assay type: functional, cell-based; summary of the method: as §3
[33] = test system: U138-MG; assay: Cytotoxicity against human U138MG cells at 100 nM after 48 by MTT assay; assay type: functional, cell-based; summary of the method: as §2
[34] = test system: C6; assay: Inhibition of PI3Kgamma-mediated Akt activation in rat C6 cells at 30 uM after 30 mins by flow cytometric analysis; assay type: cell-based; summary of the method: as §5
[35] = test system: U138-MG; assay: Antiproliferative activity against human U138MG cells at 100 nM after 48 by hemocytometric analysis; assay type: functional, cell-based; summary of the method: as §3
[36] = test system: C6; assay: Growth inhibition of rat C6 cells at 30 uM after 48 hrs by MTT assay; assay type: functional; conditions: C6, 48 h, read-out: GI; summary of the method: as §2

Row | SMILES | IC50 [3] [µg/mL] | Imax [4] [%] | Imax [5] [%] | Activity [6] | IC50 [7] [µg/mL] | Imax [8] [%] | Activity [9] | IC50 [10] [µg/mL] | Activity [11] | Imax [12] [%] | Activity [13] | Activity [14] | Activity [15] | Activity [16] | Activity [17] | Activity [19] | Activity [21] | Activity [25] | Activity [26] | other results
1 | COc1cccc2c1C(=O)c1c(O)c3c(c(O)c1C2=O)C[C@@](O)(C(=O)CO)C[C@@H]3O[C@H]1C[C@H](N)[C@H](O)[C@H](C)O1 [DOXORUBICIN] |  |  |  |  |  |  |  |  |  |  |  |  |  |  |  |  |  |  |  | inhibition at 2 µg/mL [1]: 27%; inhibition at 2 µg/mL [2]: 31%
2 | O=C(/C=C/c1ccc2nccnc2c1)c1ccccc1 | 4.63 (≈ 17.8 µM) | 21 | 60 |  |  |  |  |  |  |  |  |  |  |  |  |  |  |  |  | 
3 | O=C(/C=C/c1ccc2nccnc2c1)c1ccc2c(c1)OCO2 | 8.39 (≈ 27.6 µM) | 15 | 55 |  |  |  |  |  |  |  |  |  |  |  |  |  |  |  |  | 
4 | COc1ccc(OC)c(C(=O)/C=C/c2ccc3nccnc3c2)c1 | 2.66 (≈ 8.3 µM) | 36 | 50 | inactive | 2.64 (≈ 8.24 µM) | 85 | inactive | 1.35 (≈ 4.21 µM) | Active | 87 | Active | tde | tde | tde | Active | inactive | Active | tde | inactive | Activity [18]: Active; inhibition [20]: 46%; inhibition [22]: 60%; Activity [23]: Active; Activity [24]: 66.4%
5 | COc1ccc(C(=O)/C=C/c2ccc3nccnc3c2)cc1 | 4.42 (≈ 15.2 µM) | 34 | 53 | inactive | 2.67 (≈ 9.2 µM) | 90 | inactive | 2.19 (≈ 7.54 µM) | Active | 84 | Active | tde | tde | tde | Active | inactive | Active | tde | inactive | 
6 | O=C1NC(=O)/C(=C/c2ccc3nccnc3c2)S1 |  |  |  |  |  |  |  |  |  |  |  |  |  |  |  |  |  |  |  | Activity [27]: inactive; inhibition [28]: 31%; inhibition of growth at 30 µM [29]: 10%; inhibition of growth at 30 µM [30]: 10%; inhibition of growth at 30 µM [31]: 73%; Activity [32]: inactive; Activity [33]: inactive; inhibition [34]: 41%; Activity [35]: inactive; inhibition of growth at 30 µM [36]: 35%
7 | COc1ccc(C(=O)/C=C/c2ccc3nccnc3c2)cc1OC | 4.16 (≈ 13 µM) | 33 | 51 | inactive | 2.29 (≈ 7.15 µM) | 82 | inactive | 1 (≈ 3.12 µM) | Active | 84 | Active | tde | tde | tde | Active | inactive | Active | tde | inactive | 
8 | COc1ccc(C(=O)/C=C/c2ccc3nccnc3c2)c(OC)c1 | 4.6 (≈ 14.4 µM) | 42 | 52 | inactive | 2.48 (≈ 7.74 µM) | 67 | inactive | 1.53 (≈ 4.78 µM) | Active | 86 | Active | tde | tde | tde | Active | inactive | Active | tde | inactive | 
9 | O=C(/C=C/c1ccc2nccnc2c1)c1ccc([N+](=O)[O-])cc1 |  | 9 | 26 |  |  |  |  |  |  |  |  |  |  |  |  |  |  |  |  | 
10 | O=C(/C=C/c1ccc2nccnc2c1)c1ccc(Br)cc1 | 9.19 (≈ 27.1 µM) | 16 | 56 |  |  |  |  |  |  |  |  |  |  |  |  |  |  |  |  | 
